# Test results from PMC10454840 (Drug Design, Development and Therapy, 2023).
# Columns and labels:
# [1] = system: cysts from E. granulosus s.s.-infected mice; assay: TEM observation of cysts from treated infected mice; type: in vivo, Kunming mice; conditions: 50 mg/kg, oral, 28 days
# Summary of the method: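 Female Kunming mice, 8 weeks old, were infected intraperitoneally with 50 in vitro-derived microcysts. Infection was confirmed by B-mode ultrasound at 6 months, and mice were randomised into groups of 6. Test compound was given in 0.5% CMC-Na by daily oral gavage (0.1 mL/10 g) for 28 days against a vehicle control. Peritoneal cysts were isolated, and randomly selected cysts were examined by TEM.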
# E. granulosus s.s. PSCs = assay: In vitro drug treatment of PSCs, viability by 1% eosin staining; type: cell-based, Echinococcus granulosus sensu stricto; conditions: Echinococcus granulosus, 48 h, read-out: viability of PSCs
# Summary of the method: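 Protoscoleces came from sheep cysts. They were washed in PBS, digested with 1% pepsin for 30 min and cultured in RPMI 1640 with 10% FBS and penicillin/streptomycin at 37 °C, 5% CO2 for 3 days, with viability above 98%. Wells held 200 PSCs. Compounds came from 20 mM DMSO stocks, at 40 μM final for screening, then 40–240 μM. The control was 1% DMSO. After 48 h, 1% eosin marked dead PSCs red. Three independent experiments, mean ± S.D.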
# [2] = Acute toxicity study in mice; conditions: both, Kunming, mouse, in vivo, po, single oral dose
# [3] = system: E. granulosus s.s.-infected mice; assay: Drug treatment of E. granulosus s.s.-infected mice, cyst weight; type: in vivo, Kunming mice; conditions: 50 mg/kg/day oral, 28 days
# PC12 cells [4] = assay: Hoechst 33342 staining assay of PC12 cell apoptosis; type: cell-based; conditions: 200 μM, 48 h
# Summary of the method: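 PC12 cells seeded at 1×10^5/well in 6-well plates and grown at 37 °C, 5% CO2 to 70–80% confluence. Test compound at 200 μM for 48 h, with a DMSO control group. Medium removed, Hoechst staining solution added for 30 min at 37 °C, cells washed three times with PBS, and nuclear morphology viewed by inverted fluorescence microscopy.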
# PC12 cells [5] = assay: MTT cytotoxicity assay in PC12 cells; type: cell-based; conditions: 200 μM, 48 h
# Summary of the method: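 PC12 cells in log phase were grown in RPMI 1640 with 10% horse serum, 5% FBS and penicillin/streptomycin, then seeded at 1×10^4 per well and settled for 12 h at 37 °C, 5% CO2. Compounds were added at 6.25–200 μM final, in triplicate, with a DMSO control, for 48 h. Serum-free medium plus MTT followed for 4 h, then formazan lysate and absorbance at 570 nm. Inhibition = [1−(ODtreated−ODblank)/(ODcontrol−ODblank)]×100%.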
SMILES,cyst ultrastructure (TEM) [1],viability at 40 µM (E. granulosus s.s. PSCs) [%],LD50 at 14 days [2] [mg/kg],cyst weight [3] [g],PC12 cell nuclei / morphology (apoptosis) (PC12 cells [4]),PC12 cell viability inhibition (PC12 cells [5]) [%]
"CCCSc1ccc2nc(NC(=O)OC)[nH]c2c1 [ABZ, Albendazole]",fewer microtriches and an unclear germinal layer structure but clear nuclei,94.8 ± 5,,,,
"COc1ccc2c(c1)[nH]c1c(C)nccc12 [HM, 7-methoxy-1-methyl-9H-pyrido[3,4-b] indole]",fewer microtriches and an unclear germinal layer structure but clear nuclei,94.7 ± 4.52,447,6.53 ± 1.56,reduced number of cells with varying morphological sizes and significantly denser granules or bright blue fluorescence,87.02 ± 5.65
